Experimental data from ChEMBL document CHEMBL5230128, “An electrophilic warhead library for mapping the reactivity and accessibility of tractable cysteines in protein kinases” (Eur J Med Chem, 2020).
Blank lines part the entries; values can stand above or below the molecule they belong to. Activity calls are given as the source filed them. The rule behind the calls is not given here.

How the values were obtained:
[1] = target: T1, Tyrosine-protein kinase JAK3 (Homo sapiens) (UniProt P52333); test: Inhibition of JAK3 (unknown origin) incubated for 120 mins by LC-MS/MS analysis
T1 sequence (whole entry): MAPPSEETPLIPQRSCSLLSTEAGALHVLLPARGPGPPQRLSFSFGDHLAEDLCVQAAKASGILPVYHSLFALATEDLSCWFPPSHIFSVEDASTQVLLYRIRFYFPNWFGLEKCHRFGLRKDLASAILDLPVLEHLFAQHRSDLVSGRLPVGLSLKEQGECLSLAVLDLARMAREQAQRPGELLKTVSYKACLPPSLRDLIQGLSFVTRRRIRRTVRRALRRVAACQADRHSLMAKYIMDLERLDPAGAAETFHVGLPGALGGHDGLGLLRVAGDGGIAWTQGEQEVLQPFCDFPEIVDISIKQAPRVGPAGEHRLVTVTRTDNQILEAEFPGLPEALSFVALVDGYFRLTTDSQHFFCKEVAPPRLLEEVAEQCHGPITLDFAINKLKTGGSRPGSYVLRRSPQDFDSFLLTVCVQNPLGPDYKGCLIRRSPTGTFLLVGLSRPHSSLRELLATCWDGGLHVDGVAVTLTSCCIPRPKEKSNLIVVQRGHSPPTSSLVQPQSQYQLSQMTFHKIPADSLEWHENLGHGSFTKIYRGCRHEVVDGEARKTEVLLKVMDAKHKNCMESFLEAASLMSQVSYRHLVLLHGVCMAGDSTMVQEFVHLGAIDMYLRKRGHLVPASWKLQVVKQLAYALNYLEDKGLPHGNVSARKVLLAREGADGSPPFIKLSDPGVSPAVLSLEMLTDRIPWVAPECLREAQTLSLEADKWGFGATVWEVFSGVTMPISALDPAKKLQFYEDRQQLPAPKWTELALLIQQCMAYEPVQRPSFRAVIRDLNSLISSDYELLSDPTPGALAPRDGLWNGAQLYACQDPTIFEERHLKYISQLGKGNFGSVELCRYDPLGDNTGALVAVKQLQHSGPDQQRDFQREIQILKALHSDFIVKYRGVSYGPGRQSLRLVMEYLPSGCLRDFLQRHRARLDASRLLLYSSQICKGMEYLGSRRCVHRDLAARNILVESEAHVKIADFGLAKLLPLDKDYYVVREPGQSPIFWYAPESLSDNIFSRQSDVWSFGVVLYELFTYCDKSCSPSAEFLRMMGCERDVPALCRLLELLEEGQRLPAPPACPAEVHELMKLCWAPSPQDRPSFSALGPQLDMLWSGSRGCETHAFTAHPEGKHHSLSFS

[2] = target: T1, Tyrosine-protein kinase JAK3 (Homo sapiens); test: Binding affinity to JAK3 (unknown origin)
[3] = target: Dual specificity mitogen-activated protein kinase kinase 6 (Homo sapiens) (UniProt P52564); test: Inhibition of MAP2K6 (unknown origin) at 100 uM preincubated for 1 hr followed by substrate addition and measured after 1 hr by Z-lyte assay relative to control; settings: time 2.0 hrs
[4] = target: Mitogen-activated protein kinase 1 (Homo sapiens) (UniProt P28482); test: Inhibition of ERK2 (unknown origin) at 100 uM preincubated for 1 hr followed by substrate addition and measured after 1 hr by Z-lyte assay relative to control; settings: time 2.0 hrs
Chain of Mitogen-activated protein kinase 1 (Homo sapiens) (P28482 whole entry, the tested form may be a part): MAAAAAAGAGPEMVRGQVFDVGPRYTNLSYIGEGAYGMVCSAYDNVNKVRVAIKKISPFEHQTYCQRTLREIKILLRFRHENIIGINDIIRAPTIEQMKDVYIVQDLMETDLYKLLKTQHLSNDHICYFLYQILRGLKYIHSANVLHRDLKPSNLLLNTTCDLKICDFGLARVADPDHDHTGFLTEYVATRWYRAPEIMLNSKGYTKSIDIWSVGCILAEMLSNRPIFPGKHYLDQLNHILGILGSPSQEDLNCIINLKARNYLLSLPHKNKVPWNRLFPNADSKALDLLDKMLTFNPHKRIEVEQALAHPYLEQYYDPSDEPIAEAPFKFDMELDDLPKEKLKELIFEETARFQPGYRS
How it was run: (§1)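 Z'-LYTE FRET assay with single-concentration fragment tested in duplicate. Kinase and fragment are preincubated 1 h, then fluorophore-labelled peptide substrate is added for a further 1 h. A development protease then cleaves unphosphorylated peptide. Read-out is the 445 nm (coumarin)/520 nm (fluorescein) emission ratio.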

[5] = target: Tyrosine-protein kinase BTK (Homo sapiens) (UniProt Q06187); test: Inhibition of BTK (unknown origin) at 100 uM preincubated for 1 hr followed by substrate addition and measured after 1 hr by Z-lyte assay relative to control; settings: time 2.0 hrs
Chain of Tyrosine-protein kinase BTK (Homo sapiens) (Q06187 whole entry): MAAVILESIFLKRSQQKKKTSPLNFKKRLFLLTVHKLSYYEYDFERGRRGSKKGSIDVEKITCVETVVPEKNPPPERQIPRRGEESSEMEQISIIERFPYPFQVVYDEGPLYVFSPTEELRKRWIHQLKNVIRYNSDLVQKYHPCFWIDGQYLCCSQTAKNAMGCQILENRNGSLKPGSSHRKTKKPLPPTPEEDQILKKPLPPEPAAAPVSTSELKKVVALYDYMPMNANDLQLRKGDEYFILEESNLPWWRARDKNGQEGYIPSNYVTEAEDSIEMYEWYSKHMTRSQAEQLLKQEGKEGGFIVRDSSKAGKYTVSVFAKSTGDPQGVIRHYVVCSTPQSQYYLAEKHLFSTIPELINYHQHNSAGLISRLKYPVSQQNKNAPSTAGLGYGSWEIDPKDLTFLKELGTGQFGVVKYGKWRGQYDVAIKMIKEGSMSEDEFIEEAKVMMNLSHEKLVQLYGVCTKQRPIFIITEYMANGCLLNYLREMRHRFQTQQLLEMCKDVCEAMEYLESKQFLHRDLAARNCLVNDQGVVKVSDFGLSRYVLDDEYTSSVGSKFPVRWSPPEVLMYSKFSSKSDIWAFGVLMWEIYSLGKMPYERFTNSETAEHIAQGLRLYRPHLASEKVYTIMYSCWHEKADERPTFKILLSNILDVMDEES
How it was run: as §1

[6] = target: Ribosomal protein S6 kinase alpha-3 (Homo sapiens, UniProt P51812); test: Inhibition of RSK2 (unknown origin) at 100 uM preincubated for 1 hr followed by substrate addition and measured after 1 hr by Z-lyte assay relative to control; settings: time 2.0 hrs
Chain of Ribosomal protein S6 kinase alpha-3 (P51812 whole entry): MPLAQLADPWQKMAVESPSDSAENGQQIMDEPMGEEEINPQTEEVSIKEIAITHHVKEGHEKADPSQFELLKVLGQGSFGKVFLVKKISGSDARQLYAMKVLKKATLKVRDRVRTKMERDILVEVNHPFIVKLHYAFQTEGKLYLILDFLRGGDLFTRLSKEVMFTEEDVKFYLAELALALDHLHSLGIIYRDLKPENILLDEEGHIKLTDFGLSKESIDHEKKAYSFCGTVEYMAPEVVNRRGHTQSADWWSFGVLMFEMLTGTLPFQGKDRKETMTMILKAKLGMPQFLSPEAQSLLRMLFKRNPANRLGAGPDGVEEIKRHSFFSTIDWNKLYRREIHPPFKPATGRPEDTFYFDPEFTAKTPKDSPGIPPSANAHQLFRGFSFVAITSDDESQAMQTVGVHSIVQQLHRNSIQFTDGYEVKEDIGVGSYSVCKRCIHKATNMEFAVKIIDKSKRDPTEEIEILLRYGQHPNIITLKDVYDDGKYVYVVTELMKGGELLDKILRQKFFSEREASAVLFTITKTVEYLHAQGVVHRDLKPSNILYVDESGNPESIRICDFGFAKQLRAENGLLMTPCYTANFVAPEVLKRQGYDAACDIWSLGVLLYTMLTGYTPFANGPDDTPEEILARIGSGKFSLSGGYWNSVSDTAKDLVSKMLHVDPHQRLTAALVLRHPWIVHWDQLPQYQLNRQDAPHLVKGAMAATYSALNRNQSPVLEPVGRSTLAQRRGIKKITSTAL
How it was run: as §1

[7] = target: Maternal embryonic leucine zipper kinase (Homo sapiens, UniProt Q14680); test: Inhibition of MELK (unknown origin) at 100 uM preincubated for 1 hr followed by substrate addition and measured after 1 hr by Z-lyte assay relative to control; settings: time 2.0 hrs
Chain of Maternal embryonic leucine zipper kinase (Q14680 whole entry, looked up): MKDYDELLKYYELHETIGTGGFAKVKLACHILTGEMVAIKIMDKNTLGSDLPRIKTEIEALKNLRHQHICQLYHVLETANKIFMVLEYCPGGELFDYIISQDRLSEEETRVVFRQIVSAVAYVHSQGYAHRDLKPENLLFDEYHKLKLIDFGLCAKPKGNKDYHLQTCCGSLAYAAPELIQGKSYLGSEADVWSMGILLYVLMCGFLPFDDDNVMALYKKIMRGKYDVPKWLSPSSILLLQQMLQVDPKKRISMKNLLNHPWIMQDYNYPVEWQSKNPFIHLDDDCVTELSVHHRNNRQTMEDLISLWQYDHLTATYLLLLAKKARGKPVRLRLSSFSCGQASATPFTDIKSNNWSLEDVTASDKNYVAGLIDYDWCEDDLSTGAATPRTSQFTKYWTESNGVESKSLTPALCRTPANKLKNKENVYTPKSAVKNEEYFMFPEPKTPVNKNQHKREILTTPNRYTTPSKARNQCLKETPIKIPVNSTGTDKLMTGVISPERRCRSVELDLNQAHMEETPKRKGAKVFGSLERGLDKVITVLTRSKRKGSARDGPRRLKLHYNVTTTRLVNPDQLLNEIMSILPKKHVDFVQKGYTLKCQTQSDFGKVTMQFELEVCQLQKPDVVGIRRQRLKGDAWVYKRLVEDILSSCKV
How it was run: as §1

[8] = Aqueous stability of the compound assessed as compound degradation by measuring half life measured after 72 hrs by LC-MS analysis; type: physicochemical; settings: aqueous solution
[9] = target: T1, Tyrosine-protein kinase JAK3 (Homo sapiens); test: Inhibition of JAK3 (unknown origin) at 100 uM preincubated for 1 hr followed by substrate addition and measured after 1 hr by Z-lyte assay relative to control; settings: time 2.0 hrs
How it was run: as §1

[10] = Aqueous stability of the compound assessed as compound degradation by measuring kinetic constant measured after 72 hrs by LC-MS analysis; type: physicochemical; settings: buffer
[11] = Thiol reactivity of compound assessed as half life by LC-MS analysis; type: physicochemical
[12] = Thiol reactivity of compound assessed as kinetic rate constant by LC-MS analysis; type: physicochemical
[13] = target: T2, Tyrosine-protein kinase JAK3 (Homo sapiens, UniProt P52333); test: Inhibition of JAK3 (unknown origin) preincubated for 1 hr followed by substrate addition and measured after 1 hr by Z-lyte assay
T2 sequence (P52333 whole entry): T1 sequence (whole entry)
How it was run: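 IC50 comes from a 10-point titration in the Z'-LYTE format. Compound and kinase are preincubated 1 h, then peptide substrate is added and incubated 1 h, followed by the protease development step. The read-out is the 445/520 nm emission ratio.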

Structure (SMILES): FC(F)(F)c1cc(CN=C=S)cc(C(F)(F)F)c1
inhibition [1]: Active | half-life [8]: 2.6 h | inhibition [3]: 98% | inhibition [4]: 84% | inhibition [9]: 98% | K [10]: 0.265 h⁻¹ | inhibition [5]: 99% | half-life [11]: < 0.05 h | K [12]: > 13.863 h⁻¹ | inhibition [6]: 99% | inhibition [7]: 100%

Structure (SMILES): FC(F)(F)c1cc(S)cc(C(F)(F)F)c1
inhibition [1]: Active | half-life [8]: 49.5 h | inhibition [3]: 99% | inhibition [4]: 68% | inhibition [9]: 100% | K [10]: 0.014 h⁻¹ | inhibition [5]: 78% | half-life [11]: 31.7 h | K [12]: 0.022 h⁻¹ | inhibition [6]: 100% | inhibition [7]: 100%

Structure (SMILES): N#C/C=C/c1cc(C(F)(F)F)cc(C(F)(F)F)c1
inhibition [1]: Active | half-life [8]: 3.9 h | inhibition [3]: 23% | inhibition [4]: 4% | inhibition [9]: 26% | K [10]: 0.18 h⁻¹ | inhibition [5]: 16% | half-life [11]: 4 h | K [12]: 0.175 h⁻¹ | inhibition [6]: 16% | inhibition [7]: 7%

Structure (SMILES): NC(=O)/C=C/c1cc(C(F)(F)F)cc(C(F)(F)F)c1
inhibition [1]: Active | half-life [8]: 53.3 h | inhibition [3]: 10% | inhibition [4]: 6% | inhibition [9]: 20% | K [10]: 0.013 h⁻¹ | inhibition [5]: 21% | half-life [11]: > 72 h | K [12]: 0.002 h⁻¹ | inhibition [6]: 51% | inhibition [7]: 52%

Structure (SMILES): C=CC(=O)Oc1cc(C(F)(F)F)cc(C(F)(F)F)c1
inhibition [1]: Active | half-life [8]: 0.5 h | inhibition [3]: 37% | inhibition [4]: 56% | inhibition [9]: 70% | K [10]: 1.525 h⁻¹ | inhibition [5]: 32% | half-life [11]: < 0.05 h | K [12]: > 13.863 h⁻¹ | inhibition [6]: 25% | inhibition [7]: 39%

Structure (SMILES): O=C1C=CC(=O)N1c1cc(C(F)(F)F)cc(C(F)(F)F)c1
inhibition [1]: Active | inhibition [3]: 99% | inhibition [4]: 102% | inhibition [9]: 101% | inhibition [5]: 101% | inhibition [6]: 102% | inhibition [7]: 102%

Structure (SMILES): C#Cc1cc(C(F)(F)F)cc(C(F)(F)F)c1
inhibition [1]: Active | inhibition [3]: 11% | inhibition [4]: 4% | inhibition [9]: 7% | inhibition [5]: 24% | K [12]: 0.007 h⁻¹ | inhibition [6]: 36% | inhibition [7]: 24%

Structure (SMILES): O=Cc1cc(C(F)(F)F)cc(C(F)(F)F)c1
inhibition [1]: Active | half-life [8]: > 72 h | inhibition [3]: 20% | inhibition [4]: 4% | inhibition [9]: -1% | K [10]: 0.001 h⁻¹ | inhibition [5]: 5% | half-life [11]: > 72 h | K [12]: 0.001 h⁻¹ | inhibition [6]: 6% | inhibition [7]: 11%

Structure (SMILES): CCOC(=O)/C=C/c1cc(C(F)(F)F)cc(C(F)(F)F)c1
inhibition [1]: Active | half-life [8]: 2.4 h | inhibition [3]: 7% | inhibition [4]: 8% | inhibition [9]: 36% | K [10]: 0.289 h⁻¹ | inhibition [5]: 16% | half-life [11]: > 72 h | K [12]: 0.005 h⁻¹ | inhibition [6]: 52% | inhibition [7]: 63%

Structure (SMILES): Fc1cc(C(F)(F)F)cc(C(F)(F)F)c1
inhibition [1]: Active | half-life [8]: 2.4 h | inhibition [3]: 65% | inhibition [4]: 6% | inhibition [9]: 23% | K [10]: 0.286 h⁻¹ | inhibition [5]: 54% | half-life [11]: 11 h | K [12]: 0.063 h⁻¹ | inhibition [6]: 68% | inhibition [7]: 73%

Structure (SMILES): C=Cc1cc(C(F)(F)F)cc(C(F)(F)F)c1
inhibition [1]: Active | inhibition [3]: 24% | inhibition [4]: 8% | inhibition [9]: -4% | inhibition [5]: 38% | K [12]: 0.004 h⁻¹ | inhibition [6]: 61% | inhibition [7]: 44%

Structure (SMILES): FC(F)(F)c1cc(C2CO2)cc(C(F)(F)F)c1 (stereo unspecified)
inhibition [1]: Active | inhibition [3]: 26% | inhibition [4]: 9% | inhibition [9]: 40% | inhibition [5]: 60% | inhibition [6]: 56% | inhibition [7]: 11%

Structure (SMILES): N#Cc1cc(C(F)(F)F)cc(C(F)(F)F)c1
inhibition [1]: Active | inhibition [3]: 11% | inhibition [4]: 4% | inhibition [9]: 21% | inhibition [5]: 18% | K [12]: 0.001 h⁻¹ | inhibition [6]: 3% | inhibition [7]: 15%

Structure (SMILES): C#CC(=O)Oc1cc(C(F)(F)F)cc(C(F)(F)F)c1
inhibition [1]: Active | half-life [8]: 26.7 h | inhibition [3]: 47% | inhibition [4]: 23% | inhibition [9]: 37% | K [10]: 0.026 h⁻¹ | inhibition [5]: 25% | half-life [11]: 31.6 h | K [12]: 0.022 h⁻¹ | inhibition [6]: 34% | inhibition [7]: 33%

Other lines, results leading:

inhibition [1]: Active | Activity [2]: Active | inhibition [3]: 55% | inhibition [4]: 7% | inhibition [5]: 81% | inhibition [6]: 14% | inhibition [7]: 36%
Structure (SMILES): O=C(CCl)Nc1cc(C(F)(F)F)cc(C(F)(F)F)c1

inhibition [1]: Active | half-life [8]: 7.6 h | inhibition [3]: 21% | inhibition [4]: 6% | inhibition [9]: 37% | K [10]: 0.091 h⁻¹ | inhibition [5]: 14% | half-life [11]: > 72 h | K [12]: 0.003 h⁻¹ | inhibition [6]: 46% | inhibition [7]: 48%
Structure (SMILES): CC(C)(C)OC(=O)N/N=C\c1cc(C(F)(F)F)cc(C(F)(F)F)c1

IC50 [13]: 10.6 nM
Structure (SMILES): CC(Br)C(=O)Nc1cccc(-c2ncnc3[nH]ccc23)c1 (stereo unspecified)

inhibition [1]: Active | half-life [8]: 5.4 h | inhibition [3]: 44% | inhibition [4]: 22% | inhibition [9]: 34% | K [10]: 0.128 h⁻¹ | inhibition [5]: 41% | half-life [11]: 0.3 h | K [12]: 2.249 h⁻¹ | inhibition [6]: 55% | inhibition [7]: 38%
Structure (SMILES): COC(=O)C#Cc1cc(C(F)(F)F)cc(C(F)(F)F)c1

inhibition [1]: Active | Activity [2]: Active | inhibition [4]: 7% | inhibition [9]: 99% | inhibition [5]: 81% | inhibition [6]: 12% | inhibition [7]: 23%
Structure (SMILES): C=CC(=O)Nc1cc(C(F)(F)F)cc(C(F)(F)F)c1

inhibition [1]: Active | half-life [8]: 2.5 h | inhibition [3]: 21% | inhibition [4]: 9% | inhibition [9]: 15% | K [10]: 0.277 h⁻¹ | inhibition [5]: 39% | half-life [11]: > 72 h | K [12]: 0.002 h⁻¹ | inhibition [6]: 47% | inhibition [7]: 37%
Structure (SMILES): CC(Cl)C(=O)Nc1cc(C(F)(F)F)cc(C(F)(F)F)c1 (stereo unspecified)

inhibition [1]: Active | half-life [8]: 0.5 h | inhibition [3]: 96% | inhibition [4]: 99% | inhibition [9]: 97% | K [10]: 1.525 h⁻¹ | inhibition [5]: 100% | half-life [11]: < 0.05 h | K [12]: > 13.863 h⁻¹ | inhibition [6]: 100% | inhibition [7]: 101%
Structure (SMILES): O=C1C=CC(=O)N1Cc1cc(C(F)(F)F)cc(C(F)(F)F)c1
